Source: ChEMBL document CHEMBL1212869, “Anti-HIV and antiplasmodial activity of original flavonoid derivatives” (Bioorg Med Chem, 2010)

Legend:
THP-1 = assay: Cytotoxicity against human THP1 cells using propidium iodide staining after 72 hrs by flow cytometry; type: cell-based; details: THP-1, 72 h
Plasmodium falciparum = assay: Antiplasmodial activity against chloroquine-resistant Plasmodium falciparum W2 infected in human A+ erythrocytes assessed as inhibition of parasite proliferation after 48 hrs; type: functional, organism-based; details: W2, 48 h
Procedure, shortened: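 W2 parasites were cultured in RPMI 1640 with 25 mM HEPES, 25 mM NaHCO3 and 10% A+ human serum at 2.5% hematocrit, at 37 °C under 10% O2/6% CO2/84% N2. After 48 h exposure without medium change, cells were stained with hydroethidine (0.05 mg/mL in PBS, 20 min, dark, 37 °C). Parasitaemia was read by flow cytometry. IC50 came from three independent experiments.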

[1] = Selectivity index, ratio of IC50 for human THP1 cells to IC50 for chloroquine-resistant Plasmodium falciparum W2; type: toxicity, cell-based, THP-1; details: read-out: Selectivity Index
[2] = Cytotoxicity against human MT4 cells after 4 days by MTT assay; type: cell-based
Procedure, shortened: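 Uninfected MT-4 cells were run in parallel with the antiviral test under the same conditions: 10⁵ cells/mL, serial compound dilutions from DMSO stocks, 4 days at 37 °C. Viability was read by MTT. CC50 is the concentration that lowers viability of uninfected cells by 50%.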

[3] = system: Human immunodeficiency virus 1; assay: Antiviral activity against HIV1 3B infected in human MT4 cells assessed as inhibition of virus-induced cytopathic effect after 4 days by MTT assay; type: functional, organism-based; details: Human immunodeficiency virus 1, 3B, MT4, 96 h
[4] = system: Human immunodeficiency virus 2; assay: Antiviral activity against HIV2 ROD infected in human MT4 cells assessed as inhibition of virus-induced cytopathic effect after 4 days by MTT assay; type: functional, organism-based; details: Human immunodeficiency virus 2, ISOLATE ROD, MT4, 96 h
[5] = Selectivity index, ratio of CC50 for human MT4 cells to IC50 for HIV2 ROD; type: functional
Procedure, shortened: (§1)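 Selectivity index was calculated as the MT-4 CC50 from uninfected cells divided by the IC50 against HIV-1 IIIB or HIV-2 ROD. Both values came from the 4-day MTT cytopathic-effect assays.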

[6] = Selectivity index, ratio of CC50 for human MT4 cells to IC50 for HIV1 3B; type: functional; procedure, shortened: as §1

Row | SMILES | IC50 (THP-1) [µM] | IC50 (Plasmodium falciparum) [µM] | selectivity ratio [1] | CC50 at 96 h [2] [µM] | IC50 [3] [µM] | IC50 [4] [µM] | Selectivity Index [5] | Selectivity Index [6]
1 | COc1c(-c2ccc(C(F)(F)F)cc2)oc2ccc(NC(C)=O)cc2c1=O | > 125 | 39 | > 3.2 | 332 | 332 | 332 |  | 
2 | COc1c(-c2ccccc2)oc2ccc(NC(C)=O)cc2c1=O | > 125 | 18 | > 6.9 | 200 | 200 | 200 |  | 
3 | COc1ccccc1-c1oc2ccc(NC(C)=O)cc2c(=O)c1OC | 108 | 16 | 6.7 | 154 | 154 | 154 |  | 
4 | COc1ccc(-c2oc3ccc(NC(C)=O)cc3c(=O)c2OC)cc1 | > 50 | 21 | > 2.4 | 369 | 369 | 369 |  | 
5 | COc1c(-c2ccccc2F)oc2ccc(NC(C)=O)cc2c1=O | > 125 | 15 | > 8.3 | 180 | 180 | 180 |  | 
6 | COc1c(-c2cccc(F)c2)oc2ccc(NC(C)=O)cc2c1=O | > 125 | 49 | > 2.6 | 210 | 210 | 210 |  | 
7 | COc1c(-c2ccc(F)cc2)oc2ccc(NC(C)=O)cc2c1=O | > 125 | 23 | > 5.4 | 317 | 317 | 317 |  | 
8 | COc1c(-c2cccc(C(F)(F)F)c2)oc2ccc(NC(C)=O)cc2c1=O | 52 | 19 | 2.7 | 201 | 201 | 201 |  | 
9 | COc1c(-c2ccccc2)oc2ccc(N)cc2c1=O | 74 | 20 | 3.7 | 126 | 126 | 126 |  | 
10 | COc1ccccc1-c1oc2ccc(N)cc2c(=O)c1OC | 116 | 7.7 | 15.1 | 229 | 229 | 229 |  | 
11 | COc1cccc(-c2oc3ccc(N)cc3c(=O)c2OC)c1 | 37 | 13 | 2.8 | 251 | 251 | 251 |  | 
12 | COc1ccc(-c2oc3ccc(N)cc3c(=O)c2OC)cc1 | 21 | > 21 |  | 200 | 200 | 58.2 | 3.4 | 
13 | COc1c(-c2ccccc2F)oc2ccc(N)cc2c1=O | > 125 | 23 | > 5.4 | 234 | 44.7 | 234 |  | 5.2
14 | COc1c(-c2cccc(F)c2)oc2ccc(N)cc2c1=O | 34 | > 34 |  | 112 | 112 | 60.7 | 1.9 | 
15 | COc1c(-c2ccc(F)cc2)oc2ccc(N)cc2c1=O | 36 | 33 | 1.1 | 141 | 141 | 141 |  | 
16 | COc1c(-c2cccc(C(F)(F)F)c2)oc2ccc(N)cc2c1=O | 33 | > 33 |  | 73.1 | 50.4 | 57.6 | 1.3 | 1.5

Row | SMILES | IC50 (THP-1) [µM] | IC50 (Plasmodium falciparum) [µM] | selectivity ratio [1] | CC50 at 96 h [2] [µM] | IC50 [3] [µM] | IC50 [4] [µM] | Selectivity Index [5] | Selectivity Index [6]
17 | COc1c(-c2ccc(C(F)(F)F)cc2)oc2ccc(N)cc2c1=O |  | 26 |  | 290 | 290 | 47.7 | 6.1 | 
18 | CC(=O)Nc1ccc(O)c(C(=O)/C=C/c2cccc(F)c2)c1 | 78.6 | 15.7 | 5 | 30.1 | 30.1 | 30.1 |  | 
19 | CC(=O)Nc1ccc(O)c(C(=O)/C=C/c2ccc(F)cc2)c1 | 68.8 | 16.9 | 4.1 | 41.1 | 41.1 | 41.1 |  | 
20 | CC(=O)Nc1ccc(O)c(C(=O)/C=C/c2ccc(C(F)(F)F)cc2)c1 | 15.5 | 11.6 | 1.3 | 21.1 | 21.1 | 21.1 |  | 
21 | CC(=O)Nc1ccc2oc(-c3ccccc3F)cc(=O)c2c1 | > 125 | 40 | > 3.1 | 205 | 205 | 205 |  | 
22 | CC(=O)Nc1ccc2oc(-c3cccc(F)c3)cc(=O)c2c1 | > 125 | 50 | > 2.5 | 240 | 240 | 240 |  | 
23 | COc1ccccc1-c1cc(=O)c2cc(N)ccc2o1 | 74 | 50 | 1.5 | 198 | 88 | 198 |  | 2.3
24 | COc1cccc(-c2cc(=O)c3cc(N)ccc3o2)c1 | > 125 | 31 | > 4 | 247 | 247 | 247 |  | 
25 | COc1ccc(-c2cc(=O)c3cc(N)ccc3o2)cc1 | 124 | 35 | 3.5 | 240 | 240 | 240 |  | 
26 | Nc1ccc2oc(-c3cccc(F)c3)cc(=O)c2c1 | > 125 | > 50 |  | 269 | 61.1 | 58.4 | 4.6 | 4.4
27 | COc1ccccc1-c1oc2ccc(NC(C)=O)cc2c(=O)c1O | > 125 | 50 | > 2.5 | 385 | 385 | 385 |  | 
28 | COc1ccccc1-c1oc2ccc(N)cc2c(=O)c1O | 102 | 46 | 2.2 | 222 | 222 | 222 |  | 
29 | O=c1[nH]cnc2c1ncn2[C@H]1CC[C@@H](CO)O1 [DIDANOSINE] |  |  |  | > 529 |  |  | >195 | >98
30 | Cc1ccnc2c1NC(=O)c1cccnc1N2C1CC1 [NEVIRAPINE] |  |  |  |  | 0.03 | 15 | 46 | 
31 | Cc1cn([C@H]2C[C@H](N=[N+]=[N-])[C@@H](CO)O2)c(=O)[nH]c1=O [ZIDOVUDINE] |  |  |  | 93.5 | 0.005 |  |  | >17990
